Converted amounts (≈) assume the structure as drawn.
How the values were obtained:
Type in all cases: functional
Escherichia coli [1] = assay: Antimicrobial activity against Escherichia coli DH5alpha 2878 transformant expressing beta-lactamase VIM-19 by microdilution method
Method in brief: (§1)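 MIC by dilution on Mueller-Hinton agar, inoculum 10^4 CFU per spot, interpreted by CA-SFM guidelines. Inhibitor combinations where tested: clavulanic acid 2 μg/ml, tazobactam 4 μg/ml, EDTA 0.4 mM. Transconjugants came from rifampin-resistant E. coli C600 selected on rifampin 300 μg/ml plus cefotaxime 0.5 μg/ml. Transformants came from electroporation into E. coli DH5α selected on cefotaxime 0.5 μg/ml.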

Klebsiella pneumoniae [2] = assay: Antimicrobial activity against Klebsiella pneumoniae 2878 strain expressing beta-lactamase VIM-19 by microdilution method
Method in brief: (§2)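 Clinical isolates from intensive care patients. MICs by dilution on Mueller-Hinton agar, inoculum 10^4 CFU per spot, read after growth and interpreted by CA-SFM guidelines. Where the line names an inhibitor, it was held at a fixed level: clavulanic acid 2 μg/ml, tazobactam 4 μg/ml, or EDTA 0.4 mM.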

Providencia stuartii [3] = assay: Antimicrobial activity against Providencia stuartii 6858 strain expressing beta-lactamase VIM-19 by microdilution method; method in brief: as §2
Escherichia coli [4] = assay: Antimicrobial activity against Escherichia coli C600 2878 transconjugate expressing beta-lactamase VIM-19 by microdilution method; method in brief: as §1
Escherichia coli [5] = assay: Antimicrobial activity against Escherichia coli 138 expressing beta-lactamase VIM-19 by microdilution method; method in brief: as §2
Klebsiella pneumoniae [6] = assay: Antimicrobial activity against Klebsiella pneumoniae 6828 strain expressing beta-lactamase VIM-19 by microdilution method; method in brief: as §2
Escherichia coli [7] = assay: Antimicrobial activity against Escherichia coli DH5alpha harbouring plasmid BK-VIM-19 expressing beta-lactamase VIM-19 by microdilution method; method in brief: as §1
Escherichia coli [8] = assay: Antimicrobial activity against Escherichia coli 2603 strain expressing beta-lactamase VIM-19 by microdilution method; method in brief: as §2
Escherichia coli [9] = assay: Antimicrobial activity against Escherichia coli harbouring plasmid BK-CMV expressing beta-lactamase VIM-19 by microdilution method; method in brief: as §1
Escherichia coli [10] = assay: Antimicrobial activity against Escherichia coli DH5alpha 2878 transformant expressing beta-lactamase VIM-19 by microdilution method in presence of 0.4 mM EDTA; method in brief: as §1
Escherichia coli [11] = assay: Antimicrobial activity against Escherichia coli 138 expressing beta-lactamase VIM-19 by microdilution method in presence of 0.4 mM EDTA; method in brief: as §1
Klebsiella pneumoniae [12] = assay: Antimicrobial activity against Klebsiella pneumoniae 2878 strain expressing beta-lactamase VIM-19 […] in presence of 0.4 mM EDTA
Providencia stuartii [13] = assay: Antimicrobial activity against Providencia stuartii 6858 strain expressing beta-lactamase VIM-19 by microdilution method in presence of 0.4 mM EDTA; method in brief: as §2
Klebsiella pneumoniae [14] = assay: Antimicrobial activity against Klebsiella pneumoniae 6828 strain expressing beta-lactamase VIM-19 by microdilution method in presence of 0.4 mM EDTA; method in brief: as §2
Escherichia coli [15] = assay: Antimicrobial activity against Escherichia coli 2603 strain expressing beta-lactamase VIM-19 by microdilution method in presence of 0.4 mM EDTA; method in brief: as §2
Escherichia coli [16] = assay: Antimicrobial activity against Escherichia coli C600 2878 transconjugate expressing beta-lactamase VIM-19 by microdilution method in presence of 0.4 mM EDTA
Method in brief: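 Rifampin-resistant E. coli C600 recipient mated with the clinical strain. Transconjugants were selected on agar with rifampin 300 μg/ml plus cefotaxime 0.5 μg/ml. MICs by dilution on Mueller-Hinton agar, inoculum 10^4 CFU per spot, CA-SFM interpretation. Inhibitor at a fixed level: clavulanic acid 2 μg/ml or EDTA 0.4 mM.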

Escherichia coli [17] = assay: Antimicrobial activity against Escherichia coli DH5alpha harbouring plasmid BK-VIM-19 expressing beta-lactamase VIM-19 by microdilution method in presence of 0.4 mM EDTA; method in brief: as §1
Escherichia coli [18] = assay: Antimicrobial activity against Escherichia coli harbouring plasmidBK-CMV expressing beta-lactamase VIM-19 […] in presence of 0.4 mM EDTA

Row | Compound | MIC (Escherichia coli [1]) [µg/mL] | MIC (Klebsiella pneumoniae [2]) [µg/mL] | MIC (Providencia stuartii [3]) [µg/mL] | MIC (Escherichia coli [4]) [µg/mL] | MIC (Escherichia coli [5]) [µg/mL] | MIC (Klebsiella pneumoniae [6]) [µg/mL] | MIC (Escherichia coli [7]) [µg/mL] | MIC (Escherichia coli [8]) [µg/mL] | MIC (Escherichia coli [9]) [µg/mL] | MIC (Escherichia coli [10]) [µg/mL] | MIC (Escherichia coli [11]) [µg/mL] | MIC (Klebsiella pneumoniae [12]) [µg/mL] | MIC (Providencia stuartii [13]) [µg/mL] | MIC (Klebsiella pneumoniae [14]) [µg/mL] | MIC (Escherichia coli [15]) [µg/mL] | MIC (Escherichia coli [16]) [µg/mL] | MIC (Escherichia coli [17]) [µg/mL] | MIC (Escherichia coli [18]) [µg/mL]
1 | CC1(C)S[C@@H]2[C@H](NC(=O)[C@H](C(=O)O)c3ccsc3)C(=O)N2[C@H]1C(=O)O [TICARCILLIN] | > 2050 | > 2050 | > 2050 | > 2050 | > 2050 | > 2050 | > 2050 | > 2050 | 2 (≈ 5.2 µM) | – | – | – | – | – | – | – | – | –
2 | CC(=O)OCC1=C(C(=O)O)N2C(=O)[C@@H](NC(=O)Cc3cccs3)[C@H]2SC1 [CEPHALOTHIN] | 2050 (≈ 5170 µM) | > 2050 | > 2050 | 1020 (≈ 2580 µM) | > 2050 | 2050 (≈ 5170 µM) | 1020 (≈ 2580 µM) | 2050 (≈ 5170 µM) | 4 (≈ 10.1 µM) | – | – | – | – | – | – | – | – | –
3 | C[C@@H](O)[C@H]1C(=O)N2C(C(=O)O)=C(SCCNC=N)C[C@H]12 [IMIPENEM ANHYDROUS] | 8 (≈ 26.7 µM) | 64 (≈ 214 µM) | 16 (≈ 53.4 µM) | 4 (≈ 13.4 µM) | 32 (≈ 107 µM) | 4 (≈ 13.4 µM) | 16 (≈ 53.4 µM) | 16 (≈ 53.4 µM) | – | < 0.12 | 0.5 | 0.5 | 0.5 | < 0.12 | 0.25 | < 0.12 | < 0.12 | < 0.12
4 | CO[C@@]1(NC(=O)Cc2cccs2)C(=O)N2C(C(=O)O)=C(COC(N)=O)CS[C@@H]21 [CEFOXITIN] | 256 (≈ 599 µM) | 512 (≈ 1200 µM) | 128 (≈ 299 µM) | 128 (≈ 299 µM) | 512 (≈ 1200 µM) | 128 (≈ 299 µM) | 128 (≈ 299 µM) | 512 (≈ 1200 µM) | 4 (≈ 9.36 µM) | – | – | – | – | – | – | – | – | –
5 | CO/N=C(\C(=O)N[C@@H]1C(=O)N2C(C(=O)O)=C(COC(N)=O)CS[C@H]12)c1ccco1 [CEFUROXIME] | 1020 (≈ 2410 µM) | 1020 (≈ 2410 µM) | 1020 (≈ 2410 µM) | 512 (≈ 1210 µM) | > 1020 | 1020 (≈ 2410 µM) | 1020 (≈ 2410 µM) | > 1020 | 4 (≈ 9.43 µM) | – | – | – | – | – | – | – | – | –
6 | C[C@@H](O)[C@H]1C(=O)N2C(C(=O)O)=C(S[C@@H]3CN[C@H](C(=O)N(C)C)C3)[C@H](C)[C@H]12 [MEROPENEM] | 8 (≈ 20.9 µM) | 32 (≈ 83.4 µM) | 8 (≈ 20.9 µM) | 1 (≈ 2.61 µM) | 16 (≈ 41.7 µM) | 4 (≈ 10.4 µM) | 8 (≈ 20.9 µM) | 8 (≈ 20.9 µM) | < 0.12 | < 0.12 | < 0.12 | < 0.12 | < 0.12 | < 0.12 | < 0.12 | < 0.12 | < 0.12 | < 0.12

Source: ChEMBL document CHEMBL1212777, “Novel VIM metallo-beta-lactamase variant from clinical isolates of Enterobacteriaceae from Algeria” (2010)
